Measured values taken from ChEMBL document CHEMBL2177039, “Identification of a chemical probe for bromo and extra C-terminal bromodomain inhibition through optimization of a fragment-derived hit” (J Med Chem, 2012).
Each block holds one compound with its values, some of them ahead of it.

Legend:
[1] = biological target: Bromodomain-containing protein 4 (Homo sapiens, UniProt O60885); test: Inhibition of BRD4 isoform 1 by AlphaScreen assay
How it was run: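 His-tagged bromodomain protein preincubated 30 min at room temperature with compound in 50 mM HEPES, 100 mM NaCl, 0.1% BSA, pH 7.4, plus 0.05% CHAPS; biotinylated peptide added for a further 30 min; streptavidin donor and nickel chelate acceptor beads (25 µg/ml each) then added, 60 min in the dark.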

PBMC = test: Inhibition of LPS-induced IL6 production in human PBMC by ELISA; assay type: functional, cell-based
How it was run: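 Mononuclear cells washed in Ca/Mg-free PBS, then RPMI + 5% FBS; plated at 2E5 cells/well. Compound added at 0.1% DMSO final and preincubated 30 min; stimulated with ultrapure LPS O111:B4 at 0.5 ng/ml final. Supernatants collected after 20 h; cytokines measured by multiplex ELISA.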

Liver microsomes = test: Half life in rat liver microsomes; assay type: ADME, Microsome
[2] = Volume of distribution in rat at 1 mg/kg, iv; assay type: ADME, organism-based; set-up: dose 1 mg/kg, route intravenous; conditions: in vivo
[3] = Tmax in mouse at 2 mg/kg, sc; assay type: ADME, organism-based; set-up: dose 2 mg/kg, route subcutaneous; conditions: in vivo
[4] = biological target: Bromodomain testis-specific protein (Homo sapiens) (UniProt Q58F21); test: Binding affinity to BRDT isoform 1 assessed as change in melting temperature at 10 uM by thermal shift assay
[5] = Cmax in mouse at 2 mg/kg, sc; assay type: ADME, organism-based; set-up: dose 2 mg/kg, route subcutaneous; conditions: in vivo
[6] = biological target: Bromodomain adjacent to zinc finger domain protein 2B (Homo sapiens) (UniProt Q9UIF8); test: Binding affinity to BAZ2B assessed as change in melting temperature at 10 uM by thermal shift assay
CREB-binding protein [7] = biological target: T1, CREB-binding protein (Homo sapiens, UniProt Q92793); test: Binding affinity to CREBBP by SPR method
[8] = biological target: Bromodomain-containing protein 2 (Homo sapiens) (UniProt P25440); test: Binding affinity to BRD2 isoform 2 assessed as change in melting temperature at 10 uM by thermal shift assay
Sequence of Bromodomain-containing protein 2 (Homo sapiens) (P25440 whole entry, looked up, canonical isoform): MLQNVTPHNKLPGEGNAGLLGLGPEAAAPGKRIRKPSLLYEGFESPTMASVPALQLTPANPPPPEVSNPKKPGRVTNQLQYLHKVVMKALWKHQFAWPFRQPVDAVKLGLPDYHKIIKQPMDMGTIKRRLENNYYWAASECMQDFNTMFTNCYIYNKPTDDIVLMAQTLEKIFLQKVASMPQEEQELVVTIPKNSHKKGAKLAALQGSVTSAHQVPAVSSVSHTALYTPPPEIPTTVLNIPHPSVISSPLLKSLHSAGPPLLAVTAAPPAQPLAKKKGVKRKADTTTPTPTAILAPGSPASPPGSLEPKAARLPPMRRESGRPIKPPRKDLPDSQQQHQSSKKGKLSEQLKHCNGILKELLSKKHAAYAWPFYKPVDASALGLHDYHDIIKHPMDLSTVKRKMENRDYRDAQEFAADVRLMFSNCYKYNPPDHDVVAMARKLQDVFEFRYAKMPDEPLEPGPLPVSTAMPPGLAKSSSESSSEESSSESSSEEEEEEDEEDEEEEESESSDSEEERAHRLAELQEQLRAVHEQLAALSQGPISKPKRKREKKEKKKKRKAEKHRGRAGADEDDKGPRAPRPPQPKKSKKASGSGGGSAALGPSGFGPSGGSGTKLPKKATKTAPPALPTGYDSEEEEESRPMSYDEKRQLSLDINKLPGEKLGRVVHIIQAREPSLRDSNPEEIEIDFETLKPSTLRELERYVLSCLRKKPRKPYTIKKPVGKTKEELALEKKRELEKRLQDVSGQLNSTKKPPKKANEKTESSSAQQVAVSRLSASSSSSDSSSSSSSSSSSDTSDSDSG

[9] = Oral bioavailability […] in rat at 2 mg/kg; assay type: ADME, organism-based; conditions: in vivo
[10] = Half life in rat at 1 mg/kg, iv; assay type: ADME, organism-based; set-up: dose 1 mg/kg, route intravenous; conditions: in vivo
CREB-binding protein [11] = biological target: T1, CREB-binding protein; test: Binding affinity to CREBBP assessed as change in melting temperature at 10 uM by thermal shift assay
Target sequence in this assay (Q92793 2-2442 limits assumed): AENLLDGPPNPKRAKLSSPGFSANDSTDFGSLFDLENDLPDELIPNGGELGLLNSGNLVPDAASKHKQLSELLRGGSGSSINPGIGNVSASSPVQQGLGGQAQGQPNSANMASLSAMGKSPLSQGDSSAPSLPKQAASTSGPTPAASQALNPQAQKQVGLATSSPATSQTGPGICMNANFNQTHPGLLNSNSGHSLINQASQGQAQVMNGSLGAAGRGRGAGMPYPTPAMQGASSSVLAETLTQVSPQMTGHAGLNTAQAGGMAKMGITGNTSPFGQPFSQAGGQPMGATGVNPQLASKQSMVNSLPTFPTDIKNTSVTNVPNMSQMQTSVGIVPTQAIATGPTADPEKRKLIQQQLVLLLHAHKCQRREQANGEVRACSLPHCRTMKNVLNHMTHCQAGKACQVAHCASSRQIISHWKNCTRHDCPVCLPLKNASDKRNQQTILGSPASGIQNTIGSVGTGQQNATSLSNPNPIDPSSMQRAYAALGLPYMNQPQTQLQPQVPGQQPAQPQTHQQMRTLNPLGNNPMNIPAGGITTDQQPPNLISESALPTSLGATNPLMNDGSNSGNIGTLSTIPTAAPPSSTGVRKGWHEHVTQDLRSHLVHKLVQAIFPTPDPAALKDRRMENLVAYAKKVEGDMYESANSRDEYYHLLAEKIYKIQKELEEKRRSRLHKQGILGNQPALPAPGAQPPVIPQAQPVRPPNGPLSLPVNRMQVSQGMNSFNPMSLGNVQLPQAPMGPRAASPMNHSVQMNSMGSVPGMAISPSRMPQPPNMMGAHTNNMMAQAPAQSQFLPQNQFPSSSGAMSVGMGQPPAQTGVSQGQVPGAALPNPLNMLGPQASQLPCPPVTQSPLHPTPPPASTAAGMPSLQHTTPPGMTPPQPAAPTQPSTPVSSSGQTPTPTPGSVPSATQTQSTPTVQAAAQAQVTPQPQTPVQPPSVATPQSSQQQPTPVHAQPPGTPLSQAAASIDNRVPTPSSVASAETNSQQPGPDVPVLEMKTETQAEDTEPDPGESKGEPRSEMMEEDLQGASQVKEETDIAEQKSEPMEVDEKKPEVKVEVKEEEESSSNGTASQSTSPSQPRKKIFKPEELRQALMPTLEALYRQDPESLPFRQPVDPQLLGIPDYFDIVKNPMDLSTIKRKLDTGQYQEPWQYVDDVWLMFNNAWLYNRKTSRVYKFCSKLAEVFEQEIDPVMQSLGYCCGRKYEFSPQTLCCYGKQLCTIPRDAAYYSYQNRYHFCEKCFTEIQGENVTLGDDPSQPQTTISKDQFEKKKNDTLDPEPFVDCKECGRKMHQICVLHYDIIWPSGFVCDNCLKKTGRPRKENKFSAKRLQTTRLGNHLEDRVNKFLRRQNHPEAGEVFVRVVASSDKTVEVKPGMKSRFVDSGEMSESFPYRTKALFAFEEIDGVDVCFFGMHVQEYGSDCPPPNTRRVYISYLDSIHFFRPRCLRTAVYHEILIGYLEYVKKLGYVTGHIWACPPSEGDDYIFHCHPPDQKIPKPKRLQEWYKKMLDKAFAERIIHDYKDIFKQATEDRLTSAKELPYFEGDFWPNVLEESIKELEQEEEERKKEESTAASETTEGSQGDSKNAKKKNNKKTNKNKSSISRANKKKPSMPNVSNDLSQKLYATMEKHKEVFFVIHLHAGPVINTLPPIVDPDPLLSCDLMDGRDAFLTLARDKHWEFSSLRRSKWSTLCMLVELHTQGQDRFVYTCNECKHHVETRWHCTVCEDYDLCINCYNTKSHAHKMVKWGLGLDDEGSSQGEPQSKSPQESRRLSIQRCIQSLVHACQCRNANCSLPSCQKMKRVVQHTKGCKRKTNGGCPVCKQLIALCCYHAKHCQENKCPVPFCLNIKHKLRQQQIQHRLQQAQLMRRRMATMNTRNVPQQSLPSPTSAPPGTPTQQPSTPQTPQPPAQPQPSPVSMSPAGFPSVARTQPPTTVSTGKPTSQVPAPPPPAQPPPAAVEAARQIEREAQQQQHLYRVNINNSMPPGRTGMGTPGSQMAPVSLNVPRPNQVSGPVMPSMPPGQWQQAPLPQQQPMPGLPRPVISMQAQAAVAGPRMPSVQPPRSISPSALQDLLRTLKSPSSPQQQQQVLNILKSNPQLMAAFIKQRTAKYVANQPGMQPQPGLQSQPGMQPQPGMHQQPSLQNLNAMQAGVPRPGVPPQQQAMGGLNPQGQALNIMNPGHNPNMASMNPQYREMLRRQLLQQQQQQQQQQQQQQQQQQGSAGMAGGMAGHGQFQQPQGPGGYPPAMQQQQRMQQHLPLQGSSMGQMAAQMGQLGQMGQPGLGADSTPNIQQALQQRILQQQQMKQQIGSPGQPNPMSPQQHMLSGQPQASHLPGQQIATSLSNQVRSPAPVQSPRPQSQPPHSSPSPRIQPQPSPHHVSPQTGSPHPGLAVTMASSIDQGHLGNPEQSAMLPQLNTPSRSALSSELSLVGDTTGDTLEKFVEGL

[12] = Protein binding in rat plasma; assay type: ADME, cell-free; conditions: read-out: PPB (converted)
[13] = Drug concentration in rat gut at 1 mg/kg, iv measured 7 hrs post dose; assay type: ADME, organism-based; set-up: dose 1 mg/kg, route intravenous; conditions: read-out: Drug uptake
[14] = biological target: Bromodomain-containing protein 3 (Homo sapiens) (UniProt Q15059); test: Binding affinity to BRD3 isoform 1 assessed as change in melting temperature at 10 uM by thermal shift assay
Sequence of Bromodomain-containing protein 3 (Homo sapiens) (Q15059 2-726 limits assumed): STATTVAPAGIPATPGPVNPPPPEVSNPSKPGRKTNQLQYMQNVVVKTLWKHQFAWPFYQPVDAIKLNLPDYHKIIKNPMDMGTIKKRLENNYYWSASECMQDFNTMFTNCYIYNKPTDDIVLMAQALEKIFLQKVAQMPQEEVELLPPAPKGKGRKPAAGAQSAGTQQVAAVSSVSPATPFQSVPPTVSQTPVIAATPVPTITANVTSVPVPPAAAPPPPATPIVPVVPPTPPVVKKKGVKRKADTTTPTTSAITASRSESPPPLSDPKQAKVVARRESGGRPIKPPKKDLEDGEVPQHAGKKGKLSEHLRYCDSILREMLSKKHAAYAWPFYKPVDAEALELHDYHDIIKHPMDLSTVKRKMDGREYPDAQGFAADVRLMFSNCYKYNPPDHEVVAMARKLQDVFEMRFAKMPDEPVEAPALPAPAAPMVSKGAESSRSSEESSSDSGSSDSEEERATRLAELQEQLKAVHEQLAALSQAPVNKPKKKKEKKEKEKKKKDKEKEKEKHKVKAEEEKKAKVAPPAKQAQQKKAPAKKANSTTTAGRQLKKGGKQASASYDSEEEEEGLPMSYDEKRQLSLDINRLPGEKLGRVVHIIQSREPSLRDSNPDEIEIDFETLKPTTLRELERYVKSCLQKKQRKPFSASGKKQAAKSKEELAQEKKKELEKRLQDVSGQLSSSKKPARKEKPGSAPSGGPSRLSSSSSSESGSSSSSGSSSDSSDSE

[15] = Plasma clearance in rat at 1 mg/kg, iv; assay type: ADME, organism-based; set-up: dose 1 mg/kg, route intravenous
[16] = biological target: Histone acetyltransferase KAT2B (Homo sapiens) (UniProt Q92831); test: Binding affinity to PCAF assessed as change in melting temperature at 10 uM by thermal shift assay
Sequence of Histone acetyltransferase KAT2B (Homo sapiens) (Q92831 whole entry, looked up, canonical isoform): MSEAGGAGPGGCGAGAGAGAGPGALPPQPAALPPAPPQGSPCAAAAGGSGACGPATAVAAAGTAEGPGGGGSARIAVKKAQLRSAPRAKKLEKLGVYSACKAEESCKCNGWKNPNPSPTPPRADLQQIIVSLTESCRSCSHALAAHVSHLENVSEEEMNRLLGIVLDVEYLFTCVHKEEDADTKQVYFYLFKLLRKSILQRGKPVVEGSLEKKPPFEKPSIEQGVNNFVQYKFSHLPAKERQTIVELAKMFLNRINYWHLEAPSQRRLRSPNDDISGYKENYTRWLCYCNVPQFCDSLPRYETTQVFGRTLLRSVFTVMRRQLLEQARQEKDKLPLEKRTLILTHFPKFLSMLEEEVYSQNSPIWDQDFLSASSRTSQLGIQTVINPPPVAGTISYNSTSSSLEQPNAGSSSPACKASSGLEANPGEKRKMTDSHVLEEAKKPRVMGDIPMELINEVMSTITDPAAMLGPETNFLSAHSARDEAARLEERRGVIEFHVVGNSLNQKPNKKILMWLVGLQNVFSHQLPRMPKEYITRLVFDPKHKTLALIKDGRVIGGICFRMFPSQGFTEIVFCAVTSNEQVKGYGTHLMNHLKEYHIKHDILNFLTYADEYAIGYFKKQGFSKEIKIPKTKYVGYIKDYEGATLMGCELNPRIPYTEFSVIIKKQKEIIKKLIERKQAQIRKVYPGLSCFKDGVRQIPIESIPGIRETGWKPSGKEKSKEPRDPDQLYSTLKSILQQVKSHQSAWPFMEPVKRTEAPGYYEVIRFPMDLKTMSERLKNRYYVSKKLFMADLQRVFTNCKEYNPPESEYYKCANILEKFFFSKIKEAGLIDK

[17] = biological target: Protein polybromo-1 (Homo sapiens) (UniProt Q86U86); test: Binding affinity to pb1 isoform 5 assessed as change in melting temperature at 10 uM by thermal shift assay
[18] = biological target: Bromodomain-containing protein 3 (Homo sapiens) (UniProt Q15059); test: Binding affinity to BRD3 isoform 2 assessed as change in melting temperature at 10 uM by thermal shift assay
[19] = biological target: Bromodomain-containing protein 2 (Homo sapiens) (UniProt P25440); test: Binding affinity to BRD2 isoform 1 assessed as change in melting temperature at 10 uM by thermal shift assay
[20] = Half life in mouse at 2 mg/kg, sc; assay type: ADME, organism-based; set-up: dose 2 mg/kg, route subcutaneous; conditions: in vivo

IC50 [1]: 0.47 µM
SMILES: CN1Cc2cc(NS(=O)(=O)c3ccccc3C(F)(F)F)ccc2NC1=O

t1/2 (Liver microsomes): > 2 h
Vd [2]: 1 L/kg
Tmax [3]: 1 h
ΔTm [4]: 2.08 °C
Cmax [5]: 58 ng/mL
ΔTm [6]: 0.3 °C
Kd (CREB-binding protein [7]): 49 µM
ΔTm [8]: 5.32 °C
bioavailability [9]: 32%
half-life [10]: 1 h
ΔTm (CREB-binding protein [11]): 1.7 °C
fraction unbound [12]: 0.31
concentration at 7 h [13]: 62 ng/mL
ΔTm [14]: 5.24 °C
clearance [15]: 18 mL/min/kg
ΔTm [16]: 0.81 °C
ΔTm [17]: 0.83 °C
ΔTm [18]: 5.45 °C
ΔTm [19]: 4.61 °C
half-life [20]: 2 h
SMILES: COc1ccccc1S(=O)(=O)Nc1ccc2c(c1)CN(C)C(=O)N2
EC50 (PBMC): 1.89 µM

IC50 [1]: 0.36 µM
SMILES: CN1Cc2cc(NS(=O)(=O)c3ccccc3F)ccc2NC1=O

IC50 [1]: 0.22 µM
SMILES: Cc1ccccc1S(=O)(=O)Nc1ccc2c(c1)CN(C)C(=O)N2

IC50 [1]: 0.88 µM
SMILES: CN1Cc2cc(NS(=O)(=O)c3ccccc3)ccc2NC1=O

The remaining lines, values behind:

SMILES: COc1ccc(S(=O)(=O)Nc2ccc3c(c2)CN(C)C(=O)N3)cc1
IC50 [1]: 0.88 µM

SMILES: CN1Cc2cc(S(=O)(=O)N3CCCC3)ccc2NC1=O
IC50 [1]: 4.8 µM

SMILES: CN1Cc2cc(NS(=O)(=O)c3ccc(F)cc3Cl)ccc2NC1=O
IC50 [1]: 0.18 µM

SMILES: COc1cccc(S(=O)(=O)Nc2ccc3c(c2)CN(C)C(=O)N3)c1
IC50 [1]: 0.73 µM

SMILES: CCNS(=O)(=O)c1ccc2c(c1)CN(C)C(=O)N2
IC50 [1]: 1.9 µM

SMILES: Cc1ccc(S(=O)(=O)Nc2ccc3c(c2)CN(C)C(=O)N3)cc1
IC50 [1]: 0.39 µM

SMILES: CN1Cc2cc(NS(=O)(=O)c3ccc(C#N)cc3)ccc2NC1=O
IC50 [1]: 2.3 µM
